Reference: ChEMBL document CHEMBL4270630

Legend:
[1] = tested on: Influenza A virus; assay: Antiviral activity against Influenza A virus A/Virginia/ATCC3/2009(H1N1pdm) infected in MDCK cells assessed as reduction in virus-induced cytopathic effect after 3 days by microscopic method; assay type: functional, organism-based, Influenza A virus (A/Virginia/03/2009(H1N1)); settings: 72 h
Outline: (§1)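 Semi-confluent MDCK cells were infected at an MOI of 0.0004 PFU/cell in Ultra-MDCK infection medium with 2 μg/mL TPCK-trypsin, together with compounds. After 3 days at 35 °C, CPE was scored by microscopy and confirmed by MTS formazan viability. EC50 is the concentration giving 50% inhibition of virus-induced CPE. Values are means of two to five independent tests.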

[2] = tested on: MDCK; assay: Cytotoxicity against MDCK cells assessed as reduction in cell viability after 3 days by MTS assay; assay type: cell-based, Canis lupus familiaris; settings: dog, mdck, 72 h
[3] = tested on: Human coronavirus 229E; assay: Antiviral activity against Human coronavirus 229E infected in HEL299 cells assessed as reduction in virus induced cytopathic effect after 5 days by microscopic method; assay type: functional, organism-based; settings: HEL 299, 120 h
Outline: (§2)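 Confluent HEL 299 cells in medium with 2% FCS were exposed to HCoV-229E (100 CCID50/well) together with compounds and held for 5 days at 35 °C. EC50 (CPE reduction) and MCC (minimal morphology change) were determined by microscopy. SI is MCC/EC50.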

[4] = tested on: H3N2 subtype; assay: Antiviral activity against Influenza A virus A/HK/7/87(H3N2) infected in MDCK cells after 3 days by MTS assay; assay type: functional, organism-based; settings: A/Hong Kong/7/1987(H3N2), 72 h; outline: as §1
[5] = tested on: Influenza A virus; assay: Antiviral activity against Influenza A virus A/PR/8/34(H1N1) infected in MDCK cells after 3 days by MTS assay; assay type: functional, organism-based, A/Puerto Rico/8/1934(H1N1); settings: Influenza A virus, A/Puerto Rico/8/1934(H1N1), MDCK, 72 h; outline: as §1
[6] = tested on: Human coronavirus 229E; assay: Antiviral activity against Human coronavirus 229E infected in human A549 cells assessed as reduction in virus RNA level after 3 days by qRT-PCR method; assay type: functional; settings: A549, 72 h
Outline: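 Confluent A549 cells were infected with HCoV-229E in 2% FCS medium with compounds present. The inoculum was removed at 1 h and compounds were kept on at 35 °C. Supernatants were harvested at day 3, lysed at 75 °C for 10 min, and viral genome copies counted by one-step qRT-PCR.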

[7] = tested on: Influenza A virus; assay: Antiviral activity against Influenza A virus A/PR/8/34(H1N1) infected in MDCK cells assessed as reduction in virus-induced cytopathic effect after 3 days by microscopic method; assay type: functional, organism-based, A/Puerto Rico/8/1934(H1N1); settings: Influenza A virus, A/Puerto Rico/8/1934(H1N1), MDCK, 72 h; outline: as §1
[8] = tested on: H3N2 subtype; assay: Antiviral activity against Influenza A virus A/HK/7/87(H3N2) infected in MDCK cells assessed as reduction in virus-induced cytopathic effect after 3 days by microscopic method; assay type: functional, organism-based; settings: A/Hong Kong/7/1987(H3N2), 72 h; outline: as §1
[9] = Cytotoxicity against MDCK cells assessed as alteration in cell morphology after 3 days by microscopic method; assay type: cell-based, Canis lupus familiaris; settings: dog
Outline: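 Mock-infected MDCK cells were treated with compounds in parallel with the antiviral assay, 3 days at 35 °C. MCC is the concentration causing minimal change in cell morphology by microscopy. CC50 is the 50% cytotoxic concentration by MTS formazan viability assay.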

[10] = Cytotoxicity against HEL299 cells assessed as changes in cell morphology after 5 days by microscopic method; assay type: cell-based, HEL 299; settings: human; outline: as §2
[11] = tested on: Influenza B virus; assay: Antiviral activity against Influenza B virus B/Ned/537/05 infected in MDCK cells assessed as reduction in virus-induced cytopathic effect after 3 days by microscopic method; assay type: functional, organism-based; settings: B/Ned/537/05, MDCK, 72 h
Outline: (§3)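 Semi-confluent MDCK cells were infected at an MOI of 0.0004 PFU/cell in Ultra-MDCK infection medium with 2 μg/mL TPCK-trypsin, together with compounds. After 3 days at 35 °C, CPE was scored by microscopy and confirmed by MTS formazan viability. Values are means of two to five independent tests.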

[12] = tested on: Influenza B virus; assay: Antiviral activity against Influenza B virus B/Ned/537/05 infected in MDCK cells after 3 days by MTS assay; assay type: functional, organism-based; settings: B/Ned/537/05, MDCK, 72 h; outline: as §3
[13] = Cytotoxicity against human A549 cells assessed as changes in cell morphology after 3 days by microscopic method; assay type: cell-based
Outline: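 Mock-infected A549 cells were incubated with compounds for 3 days. MCC is the concentration causing minimal change in cell morphology by microscopy.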

[14] = tested on: Influenza A virus; assay: Antiviral activity against Influenza A virus A/Virginia/ATCC3/2009(H1N1pdm) infected in MDCK cells after 3 days by MTS assay; assay type: functional, organism-based, Influenza A virus (A/Virginia/03/2009(H1N1)); settings: 72 h; outline: as §1
[15] = Selectivity index, ratio of MCC for HEL299 cells to EC50 for Human coronavirus 229E infected in HEL299 cells; assay type: toxicity, cell-based; settings: read-out: Selectivity Index; outline: as §2
[16] = Selectivity index, ratio of MCC for MDCK cells to EC50 for Influenza A virus A/HK/7/87(H3N2) infected in MDCK cells assessed as reduction in virus-induced cytopathic effect by microscopic method; assay type: toxicity, cell-based; settings: dog, read-out: Selectivity Index
Outline: (§4)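 Selectivity index is MCC divided by EC50. MCC comes from microscopy of mock-infected MDCK cells. EC50 comes from microscopic scoring of virus-induced CPE in MDCK cells infected at an MOI of 0.0004 PFU/cell with TPCK-trypsin. Both readings were taken after 3 days at 35 °C.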

[17] = Selectivity index, ratio of MCC for MDCK cells to EC50 for Influenza A virus A/PR/8/34(H1N1) infected in MDCK cells assessed as reduction in virus-induced cytopathic effect by microscopic method; assay type: toxicity, cell-based; settings: dog, read-out: Selectivity Index; outline: as §4
[18] = Selectivity index, ratio of MCC for MDCK cells to EC50 for Influenza B virus B/Ned/537/05 infected in MDCK cells assessed as reduction in virus-induced cytopathic effect by microscopic method; assay type: toxicity, cell-based; settings: dog, read-out: Selectivity Index; outline: as §4
[19] = Selectivity index, ratio of MCC for MDCK cells to EC50 for Influenza A virus A/Virginia/ATCC3/2009(H1N1pdm) infected in MDCK cells assessed as reduction in virus-induced cytopathic effect by microscopic method; assay type: toxicity, cell-based; settings: dog, read-out: Selectivity Index; outline: as §4
[20] = Selectivity index, ratio of MCC for MDCK cells to EC50 for Influenza B virus B/HK/05/72 infected in MDCK cells assessed as reduction in virus-induced cytopathic effect by microscopic method; assay type: toxicity, cell-based; settings: dog, read-out: Selectivity Index; outline: as §4

SMILES | EC50 [1] | CC50 [2] | EC50 [3] | EC50 [4] | EC50 [5] | EC90 [6] | EC99 [6] | EC50 [7] | EC50 [8] | MCC at 72 h [9] | MCC at 120 h [10] | EC50 [11] | EC50 [12] | MCC at 72 h [13] | EC50 [14] | selectivity ratio [15] | selectivity ratio [16] | selectivity ratio [17] | selectivity ratio [18] | selectivity ratio [19] | other results
CCCCCCCCCCCCS(=O)(=O)N[C@H]1C(=O)N[C@@H]2Cc3ccc(c(Cl)c3)Oc3cc4cc(c3O)Oc3ccc(cc3Cl)[C@@H](O[C@@H]3O[C@H](CO)[C@@H](O)[C@H](O)[C@H]3NC(C)=O)[C@H]3NC(=O)[C@H](NC(O)[C@@H]4NC(=O)[C@@H](NC2=O)c2cc(O)cc(c2)Oc2cc1ccc2O)c1ccc(O)c(c1)-c1c(O)cc(O)cc1[C@H](C(=O)O)NC3=O (some centres undefined) | > 100 µM | 4.5 µM | 1.8 µM | < 0.8 µM | 0.8 µM | 2.8 µM | 4.7 µM | 0.4 µM | < 0.8 µM | 4 µM | 20 µM | < 0.8 µM | < 0.8 µM | 50 µM | 1.6 µM | 13 | – | – | – | – | –
CCCCSC1=C(SCCCC)C(=O)N(CCOCCOCCOCCOCc2cn(C3C(=O)N[C@@H]4Cc5ccc(c(Cl)c5)Oc5cc6cc(c5O)Oc5ccc(cc5Cl)[C@@H](O[C@@H]5O[C@H](CO)[C@@H](O)[C@H](O)[C@H]5NC(C)=O)[C@H]5NC(=O)[C@H](NC(O)[C@@H]6NC(=O)[C@@H](NC4=O)c4cc(O)cc(c4)Oc4cc3ccc4O)c3ccc(O)c(c3)-c3c(O)cc(O)cc3[C@H](C(=O)O)NC5=O)nn2)C1=O (some centres undefined) | 9.5 µM | > 100 µM | 8.9 µM | 6 µM | 5.8 µM | 8.6 µM | 29 µM | 4.8 µM | 5.3 µM | 100 µM | ≥ 100 µM | 5.5 µM | 4.9 µM | > 50 µM | 8.6 µM | – | 16 | 16 | 16 | 16 | selectivity ratio [20]: 16
CCCCCCCCSC1=C(SCCCCCCCC)C(=O)N(Cc2cn(C3C(=O)N[C@@H]4Cc5ccc(c(Cl)c5)Oc5cc6cc(c5O)Oc5ccc(cc5Cl)[C@@H](O[C@@H]5O[C@H](CO)[C@@H](O)[C@H](O)[C@H]5NC(C)=O)[C@H]5NC(=O)[C@H](NC(O)[C@@H]6NC(=O)[C@@H](NC4=O)c4cc(O)cc(c4)Oc4cc3ccc4O)c3ccc(O)c(c3)-c3c(O)cc(O)cc3[C@H](C(=O)O)NC5=O)nn2)C1=O (some centres undefined) | 4.4 µM | 49 µM | – | 6.3 µM | 12 µM | – | – | 9.2 µM | 8.9 µM | 73 µM | – | 6.7 µM | 7.2 µM | – | 3.4 µM | – | 10 | 10 | 10 | 10 | selectivity ratio [20]: 10
CCCCCCS(=O)(=O)N[C@H]1C(=O)N[C@@H]2Cc3ccc(c(Cl)c3)Oc3cc4cc(c3O)Oc3ccc(cc3Cl)[C@@H](O[C@@H]3O[C@H](CO)[C@@H](O)[C@H](O)[C@H]3NC(C)=O)[C@H]3NC(=O)[C@H](NC(O)[C@@H]4NC(=O)[C@@H](NC2=O)c2cc(O)cc(c2)Oc2cc1ccc2O)c1ccc(O)c(c1)-c1c(O)cc(O)cc1[C@H](C(=O)O)NC3=O (some centres undefined) | 8.9 µM | 54 µM | 1.5 µM | 8.9 µM | 9.6 µM | – | – | 8.6 µM | 8.3 µM | 100 µM | 20 µM | 8.9 µM | 10.3 µM | – | 9.1 µM | 11 | – | – | – | – | –
